{
  "source": "paper PMC12489099",
  "about": "(Nature Communications, 2025)",
  "type_in_all_cases": "biochemical",
  "key": {"Wt-Tau441": {"molecular_target": "Wt-Tau441 (Homo sapiens, UniProt P10636)", "test": "ThT fluorescence assay of Wt-Tau fibrillization", "outline": "(§1)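 Lyophilized full-length Tau441 (wild-type or ΔK280) was diluted to 40 µM stock in 25 mM NaPi, 25 mM NaCl, 2.5 mM EDTA, pH 6.8, and used at 10 µM final with 25 µM ThT. Aggregation was started with 0.0625 µM heparin. Water-dissolved test compound was added at 50, 10 or 1 µM. Fluorescence was followed over time. Curves were fitted to a Boltzmann sigmoid and scaled to maximal control fluorescence; Wt-Tau relative F was taken at 30 h.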"}, "Tau441-ΔK280": {"molecular_target": "Tau441-ΔK280 (Homo sapiens, UniProt P10636, DEL597-597)", "test": "ThT fluorescence assay of Tau-ΔK280 fibrillization", "conditions": "both 5/1 and 1/1 ratios", "outline": "as §1"}, "Aβ1-42": {"molecular_target": "Aβ1-42 (Homo sapiens, UniProt P05067)", "sequence (P05067 672-713)": "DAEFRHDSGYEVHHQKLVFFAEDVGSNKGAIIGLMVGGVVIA", "test": "ThT fluorescence assay of Aβ1-42 fibrillization", "conditions": "compound/Aβ1-42 ratio 1/1"}},
  "data": [
    {"smiles": "CN(C)c1ccc2nc3ccc(=[N+](C)C)cc-3sc2c1", "note": "[MB, methylthioninium chloride]", "values": [
      {"measurement": "decrease of F versus Wt-Tau control", "setting": "Wt-Tau441; compound/Wt-Tau ratio 0.1/1", "value": 50, "unit": "%"},
      {"measurement": "t1/2, change versus Wt-Tau control", "setting": "Wt-Tau441; compound/Wt-Tau ratio 1/1, N.A. = no aggregation", "value": "+55%"},
      {"measurement": "inhibition of the aggregation of Wt-Tau (in words)", "setting": "Wt-Tau441; compound/Wt-Tau ratio 5/1, ThT", "value": "complete inhibition"},
      {"measurement": "inhibition of the aggregation of Tau-ΔK280 (in words)", "setting": "Tau441-ΔK280", "value": "complete inhibition"}
    ]},
    {"smiles": "Oc1ccc(/C=C/c2cc(O)cc(O)c2)cc1", "note": "[Resveratrol]", "values": [
      {"measurement": "F, change versus Aβ1-42 control", "setting": "Aβ1-42", "value": -78, "unit": "%"}
    ]}
  ]
}
